MrgX1 PAM: human MrgX1 positive allosteric modulation, primary screen; Q96LB2; MrgX1-HEK293, Fluo-4 calcium flux, FDSS; stronger effect = higher value; B-score at 10 µM; actives 0.63% (n = 310,000);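 active means plate-corrected calcium response at least 3 library SD above typical, normal starting fluorescence, not activating the receptor alone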;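 further: compound read alongside a low EC10 to EC30 dose of BAM8-22 agonist; peak minus trough fluorescence over baseline measured at the second addition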
Target sequence (Q96LB2 whole entry, looked up): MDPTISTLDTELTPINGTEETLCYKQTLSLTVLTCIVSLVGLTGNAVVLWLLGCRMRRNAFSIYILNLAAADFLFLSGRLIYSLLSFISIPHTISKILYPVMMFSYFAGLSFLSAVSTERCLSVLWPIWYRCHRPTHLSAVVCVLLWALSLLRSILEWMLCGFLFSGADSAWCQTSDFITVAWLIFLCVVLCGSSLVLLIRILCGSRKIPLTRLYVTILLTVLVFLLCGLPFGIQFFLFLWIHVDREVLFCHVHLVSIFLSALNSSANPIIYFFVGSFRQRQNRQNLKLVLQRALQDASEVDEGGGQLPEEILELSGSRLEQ
RGS4 act: RGS4 potentiation or activation. B-score at 10 µM. actives 0.92% (n = 310,000). AID 463111. HEK293 M3R/inducible RGS4, carbachol calcium flux Fluo4; stronger effect = lower value;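 active means B-score of the integrated calcium signal more than 4 SD below the library mean, with starting fluorescence not abnormally high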;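 further: negative B-score means reduced calcium response which marks RGS4 activation or potentiation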
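Assay system: Inducible-RGS4 HEK293 cells carrying M3 receptor | Schedule: Compound preincubation 20 min at room temperature before agonist | Signal: Kinetic calcium fluorescence imaging with Fluo4-AM dye, 2 µM | Read-out basis: B score from integrated fluorescence ratio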
MrgX1 ag: human MrgX1 receptor agonism, primary screen. MrgX1-HEK293 cells, Fluo-4 calcium fluorescence, agonist mode; stronger effect = higher value. Q96LB2. actives 0.44% (n = 310,000). AID 588627. B-score at 10 µM;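 active means calcium response B-score plate-corrected fluorescence ratio at least 3 library SD, with starting fluorescence B-score inside 5 SD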
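Test system: Stable human MrgX1 HEK293 cell line | Schedule: Overnight plating before 1 h dye loading | Read-out basis: Baseline-normalised fluorescence change ratio, B-scored | Detection: Kinetic calcium dye fluorescence, Fluo-4 NW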
MrgX1 antagonist: blocks BAM8-22 activation of human MrgX1 receptor; Q96LB2; MRGX1-HEK293 calcium flux, Fluo-4, BAM8-22 antagonism; stronger effect = lower value; B-score at 10 µM; actives 1.3% (n = 310,000);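 active means calcium-response B-score plate-corrected more than 3 library SD below zero, starting fluorescence within 5 deviations, no agonist response on first addition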;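 further: peak minus trough fluorescence over baseline after final BAM8-22 challenge near maximal dose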
RGS4 block: human RGS4 inhibition; P49798; HEK293 M3R/RGS4 inducible, Fluo-4 calcium flux; stronger effect = higher value; triggered by carbachol at its EC20; B-score at 10 µM; actives 0.45% (n = 310,000); AID 463165;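 active means B-score, a plate-corrected calcium signal, over three deviations above library mean, with baseline fluorescence within five deviations of library mean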;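 further: RGS4 expression induced by doxycycline in cells with stable M3 receptor; B-score is computed from the integrated fluorescence ratio over baseline after carbachol; higher B-score means a larger calcium signal and so more RGS4 inhibition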
Target sequence (P49798 whole entry, looked up): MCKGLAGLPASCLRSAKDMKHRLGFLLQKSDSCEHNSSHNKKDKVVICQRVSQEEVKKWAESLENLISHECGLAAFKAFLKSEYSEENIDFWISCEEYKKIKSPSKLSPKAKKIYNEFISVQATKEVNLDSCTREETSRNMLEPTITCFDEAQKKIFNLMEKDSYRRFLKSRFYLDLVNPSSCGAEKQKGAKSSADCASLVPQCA
RGS4 inh valid: RGS4 inhibitor validation. HEK293 M3R/RGS4, carbachol calcium Fluo-4 fluorescence; carbachol added at its EC20; 0 = buffer wells, 100 = carbachol control. actives 65% (n = 1,700). AID 492999. calcium response, % at 10 µM. shares compounds with RGS4 block;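 active means duplicate-averaged calcium response above the buffer-only control mean plus 5 SD of those controls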;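 further: integrated fluorescence ratio F max minus min over baseline F0; higher response in RGS4-induced cells means RGS4 inhibition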
RGS4 uninduced: checks RGS4 inhibitor effects in non-induced HEK293 M3R cells | carbachol calcium Fluo-4; submaximal (EC20) carbachol stimulus; buffer wells 0%, carbachol control wells 100% | activity (percent), % at 10 µM | actives 20% (n = 1,900) | shares compounds with RGS4 block; call rule not given here;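 further: RGS4 induction absent so cells express M3R without RGS4; higher means more calcium signal and flags a non-specific hit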
M3R basal Ca ctr: second counter-screen for RGS4 inhibitors: non-induced cells without carbachol; calcium response (agonist-mode artifact), % at 10 µM; actives 22% (n = 1,900); HEK293 M3R/RGS4 non-induced, Fluo-4 calcium, no carbachol; normalised: buffer wells 0%, carbachol wells 100%; shares compounds with RGS4 block;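 active means duplicate-averaged calcium rise in uninduced cells above buffer wells' mean plus 5 SD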
The depositor's hits bear a star; i = inactive; · = no result shown. A selection: hits, their analogues and other compounds. The true share with any hit is near 3.5%.

SMILES	MrgX1 PAM	RGS4 act	MrgX1 ag	MrgX1 antagonist	RGS4 block	RGS4 inh valid	RGS4 uninduced	M3R basal Ca ctr
COC(=O)c1ccc(NC(=O)CN2CCN(CC#N)CC2)cc1	i	i	i	i	i	·	·	·
CC1CCN(c2nc(-c3ccco3)c3c(c2C#N)CC(C)(C)OC3)CC1	i	i	i	i	i	i	i	15%*
C/C(=N/NC(=O)CNc1ccc(C)cc1)c1ccc(Cl)cc1	i	i	i	i	5.5*	7.0%*	i	i
CC(C)Sc1cc(N2CCOCC2)nc(-c2ccccc2)n1	i	i	i	i	i	i	30%*	10%*
Cc1ccc(CCNC(=O)C23CN(Cc4ccccc4)CC2C(c2cccc([N+](=O)[O-])c2)=NO3)cc1 (centres undefined)	i	i	i	i	i	·	·	·
COC(=O)C1CCN(Cc2cc(=O)oc3cc(OC)ccc23)CC1	i	i	i	i	4.8*	21%*	i	i
COc1ccccc1CC(NC(C)=O)C(=O)NC1CCN(S(=O)(=O)c2ccc(NC(C)=O)cc2)CC1 (centres undefined)	i	i	i	i	i	i	i	i
COc1ccc(C2=Nn3c(nnc3-c3ccccc3OC)SC2)cc1OC	i	i	i	i	8.2*	20%*	34%*	i
CC1CCCN(C(=O)CN(C)S(=O)(=O)c2ccc3c(c2)c(=O)n(C)c(=O)n3C)C1 (centres undefined)	i	i	i	i	i	·	·	·
Clc1ccc(Sc2cc(N3CCOCC3)nc(-c3ccccc3)n2)cc1	i	i	i	i	7.7*	14%*	i	i
Cc1ccc(NCC(=O)N/N=C/c2cc(O)ccc2[N+](=O)[O-])cc1	i	i	i	i	5.2*	i	i	i
CC(=O)Nc1ccc(S(=O)(=O)NCCCN2CCOCC2)cc1	i	i	i	i	i	·	·	·
S=C(NCCc1ccccc1)Nc1ccc(Cl)cc1	i	i	i	i	i	·	·	·
COc1ccccc1OCC(=O)Nc1nnc(C2CCCC2)s1	i	i	i	i	i	·	·	·
O=C(COC(=O)C1(c2cccc(F)c2)CCCC1)NCc1cccs1	i	i	i	i	i	·	·	·
CC(C)(CO)NS(=O)(=O)c1ccc2c(c1)C(=NO)c1cc(S(=O)(=O)NC(C)(C)CO)ccc1-2	i	i	i	i	11*	16%*	i	i
COc1cc(NS(=O)(=O)c2ccc(Nc3nc(-c4cccc([N+](=O)[O-])c4)cs3)cc2)nc(OC)n1	i	i	i	i	i	·	30%*	i
CCOc1cccc(C2C(C(=O)c3ccc(C)o3)=C(O)C(=O)N2Cc2ccccc2)c1 (centres undefined)	·	i	·	·	4.7*	16%*	i	i
COc1ccc(NS(=O)(=O)c2ccc3nc(COc4cccc5ccccc45)[nH]c3c2)cc1	i	i	i	i	8.5*	7.0%*	i	i
CCOc1ccc(CCNC(=O)C2CCCN(S(=O)(=O)N3CCOCC3)C2)cc1OCC (centres undefined)	i	i	i	i	i	·	·	·
Cc1cc(N)n2nc(C)c(-c3ccc(Cl)cc3)c2n1	i	i	i	i	7.8*	10%*	i	i
COC(=O)c1cc(C)nc2c1C(=O)C(=O)C=C2N1CCOCC1	i	i	i	i	21*	34%*	i	i
Cc1cc(C)c(C(N)=O)c(Nc2cccc(Cl)c2C)n1	i	i	i	i	i	·	·	·
CCC(C)C(NC(=O)OCc1ccccc1)C(=O)NCC(c1ccccc1)N(C)C (centres undefined)	i	i	i	i	i	·	·	·
O=C(NC(=S)N(CCc1ccccc1)CCc1ccccc1)c1ccco1	i	i	i	i	i	·	·	·
SMILES	MrgX1 PAM	RGS4 act	MrgX1 ag	MrgX1 antagonist	RGS4 block	RGS4 inh valid	RGS4 uninduced	M3R basal Ca ctr
O=C1Nc2ccc(Br)cc2C1Cc1ccccc1F (centres undefined)	i	i	i	i	5.8*	13%*	i	i
CCOc1ccc(CCNC(=O)COC(=O)c2ccc(S(C)(=O)=O)cc2)cc1OCC	i	i	i	i	i	·	·	·
Nc1ccc(C(=O)Nc2ccc(NC(=O)c3ccco3)c(O)c2)cc1	i	i	i	i	i	·	·	·
CCOc1cc(/C=C2\CN(CC)C/C(=C\c3ccc(O)c(OCC)c3)C2=O)ccc1O	i	i	27*	i	12*	48%*	36%*	12%*
Cc1nc2c(C(=O)NCCC3=CCCCC3)c[nH]n2c(=O)c1Cl	i	i	i	i	17*	52%*	52%*	i
Cc1ccnc(N2CCC(C(=O)Nc3ccc(Oc4ccccc4)cc3)CC2)n1	i	i	i	i	i	·	·	·
Cc1noc(NS(=O)(=O)c2ccc(N/C=C\C(=O)c3ccc(F)cc3)cc2)c1C	i	i	i	i	i	·	36%*	i
COc1ccc(N2C(=O)CC(N3CCN(S(=O)(=O)c4c(F)cccc4F)CC3)C2=O)cc1OC (centres undefined)	i	i	i	i	6.8*	9.0%*	i	i
CN(C)c1ccc(/C=N/NC(=O)CNC(=O)/C=C/c2ccco2)cc1	i	i	i	i	i	·	·	·
CC(=O)Nc1ccc(Nc2cc(C)nc3c(-c4ccc(Cl)cc4)c(C)nn23)cc1	i	i	i	i	i	·	i	i
OCC1OC(n2cnc3c(NC4CCCCC4)ncnc32)C(O)C1O (centres undefined)	i	i	i	i	i	·	48%*	i
CCOC(=O)C(=Cc1cc(=O)c(OC)co1)C(=O)OCC	·	i	·	·	8*	15%*	i	14%*
O=C(O)c1ccc(/C=C2\COc3ccccc3C2=O)cc1	i	i	i	i	31*	45%*	i	i
C/C(=N\NC(=O)c1cccc(S(=O)(=O)Nc2ccccc2Cl)c1)c1ccco1	i	i	i	i	i	·	·	·
O=C(CNC(=O)c1ccccc1Br)N/N=C/c1ccc(O)cc1	i	i	i	i	i	·	·	·
NC(=O)c1ccc(NC(=O)COc2coc(CN3CCc4ccccc4C3)cc2=O)cc1	i	i	i	i	i	·	·	·
